How the values were obtained:
Assay type in all cases: organism-based
[1] = Acute toxicity in Swiss albino mouse assessed as absolute liver weight at 5 to 300 mg/kg, po administered once and observed for 7 days; details: in vivo, 168 h, dose 5-300 mg/kg, time 7 day
Method in brief: (§1)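 Acute oral toxicity per OECD guideline 423; mice 20–25 g, 3 male + 3 female per group, acclimatized 7 days at 22 ± 5 °C, 12 h light/dark. Compound dissolved in minimal DMSO, diluted in 0.7% CMC, single oral dose of 5, 50 or 300 mg/kg; controls given vehicle only. Clinical signs checked hourly on dosing day, then daily. Samples and body weights taken on day 7.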

[2] = Acute toxicity in Swiss albino mouse assessed as hemoglobin level at 50 mg/kg, po administered once and observed for 7 days (reference value: 17.35 +/- 0.3 gm/dl); details: in vivo, 168 h, time 7 day
[3] = Acute toxicity in Swiss albino mouse assessed as mortality at 5 to 300 mg/kg, po administered once and observed for 7 days; details: in vivo, 168 h, dose 5-300 mg/kg, time 7 day; method in brief: as §1
[4] = Acute toxicity in Swiss albino mouse assessed as cholesterol level at 5 mg/kg, po administered once and observed for 7 days (reference value: 122.05 +/- 8.12 mg/dl); details: in vivo, 168 h, time 7 day
[5] = Acute toxicity in Swiss albino mouse assessed as albumin at 50 mg/kg, po administered once and observed for 7 days (reference value: 1.62 +/- 0.09 g/dl); details: in vivo, 168 h, time 7 day
[6] = Acute toxicity in Swiss albino mouse assessed as effect on response of organism at 5 to 300 mg/kg, po administered once and observed for 7 days; details: in vivo, 168 h, dose 5-300 mg/kg, time 7 day; method in brief: as §1
[7] = Acute toxicity in Swiss albino mouse assessed as SGOT level at 300 mg/kg, po administered once and observed for 7 days (reference value: 22.94 +/- 4.04 U/L); details: in vivo, 168 h, time 7 day
[8] = Acute toxicity in Swiss albino mouse assessed as body weight at 5 mg/kg, po administered once and observed for 7 days (reference value: 22.75 +/- 0.93 gm); details: in vivo, 168 h, time 7 day
[9] = Acute toxicity in Swiss albino mouse assessed as SGPT level at 50 mg/kg, po administered once and observed for 7 days (reference value: 12.65 +/- 2.98 U/L); details: in vivo, 168 h, time 7 day
[10] = Acute toxicity in Swiss albino mouse assessed as cholesterol level at 300 mg/kg, po administered once and observed for 7 days (reference value: 122.05 +/- 8.12 mg/dl); details: in vivo, 168 h, time 7 day
[11] = Acute toxicity in Swiss albino mouse assessed as hemoglobin level at 5 mg/kg, po administered once and observed for 7 days (reference value: 17.35 +/- 0.3 gm/dl); details: in vivo, 168 h, time 7 day
[12] = Acute toxicity in Swiss albino mouse assessed as effect on posture at 5 to 300 mg/kg, po administered once and observed for 7 days; details: in vivo, 168 h, dose 5-300 mg/kg, time 7 day; method in brief: as §1
[13] = Acute toxicity in Swiss albino mouse assessed as triglyceride level at 300 mg/kg, po administered once and observed for 7 days (reference value: 81.12 +/- 7.75 mg/dl); details: in vivo, 168 h, time 7 day
[14] = Acute toxicity in Swiss albino mouse assessed as bilirubin level at 300 mg/kg, po administered once and observed for 7 days (reference value: 0.44 +/- 0.06 mg/dl); details: in vivo, 168 h, time 7 day
[15] = Acute toxicity in Swiss albino mouse assessed as relative kidney weight at 5 to 300 mg/kg, po administered once and observed for 7 days; details: in vivo, 168 h, dose 5-300 mg/kg, time 7 day; method in brief: as §1
[16] = Acute toxicity in Swiss albino mouse assessed as creatinine level at 50 mg/kg, po administered once and observed for 7 days (reference value: 0.11 +/- 0.03 mg/dL); details: in vivo, 168 h, time 7 day
[17] = Acute toxicity in Swiss albino mouse assessed as ALP level at 5 mg/kg, po administered once and observed for 7 days (reference value: 123.22 +/- 16.04 U/L); details: in vivo, 168 h, time 7 day
[18] = Acute toxicity in Swiss albino mouse assessed as WBC level at 5 mg/kg, po administered once and observed for 7 days (reference value: 8.55 +/- 2.71 /mm3); details: in vivo, 168 h, time 7 day
[19] = Acute toxicity in Swiss albino mouse assessed as triglyceride level at 50 mg/kg, po administered once and observed for 7 days (reference value: 81.12 +/- 7.75 mg/dl); details: in vivo, 168 h, time 7 day
[20] = Acute toxicity in Swiss albino mouse assessed as SGPT level at 300 mg/kg, po administered once and observed for 7 days (reference value: 12.65 +/- 2.98 U/L); details: in vivo, 168 h, time 7 day
[21] = Acute toxicity in Swiss albino mouse assessed as absolute heart weight at 5 to 300 mg/kg, po administered once and observed for 7 days; details: in vivo, 168 h, dose 5-300 mg/kg, time 7 day; method in brief: as §1
[22] = Acute toxicity in Swiss albino mouse assessed as hemoglobin level at 300 mg/kg, po administered once and observed for 7 days (reference value: 17.35 +/- 0.3 gm/dl); details: in vivo, 168 h, time 7 day
[23] = Acute toxicity in Swiss albino mouse assessed as relative spleen weight at 5 to 300 mg/kg, po administered once and observed for 7 days; details: in vivo, 168 h, dose 5-300 mg/kg, time 7 day; method in brief: as §1
[24] = Acute toxicity in Swiss albino mouse assessed as absolute lungs weight at 5 to 300 mg/kg, po administered once and observed for 7 days; details: in vivo, 168 h, dose 5-300 mg/kg, time 7 day; method in brief: as §1
[25] = Acute toxicity in Swiss albino mouse assessed as cholesterol level at 50 mg/kg, po administered once and observed for 7 days (reference value: 122.05 +/- 8.12 mg/dl); details: in vivo, 168 h, time 7 day
[26] = Acute toxicity in Swiss albino mouse assessed as body weight at 50 mg/kg, po administered once and observed for 7 days (reference value: 22.75 +/- 0.93 gm); details: in vivo, 168 h, time 7 day
[27] = Acute toxicity in Swiss albino mouse assessed as effect on gait at 5 to 300 mg/kg, po administered once and observed for 7 days; details: in vivo, 168 h, dose 5-300 mg/kg, time 7 day; method in brief: as §1
[28] = Acute toxicity in Swiss albino mouse assessed as bilirubin level at 50 mg/kg, po administered once and observed for 7 days (reference value: 0.44 +/- 0.06 mg/dl); details: in vivo, 168 h, time 7 day
[29] = Acute toxicity in Swiss albino mouse assessed as RBC level at 5 mg/kg, po administered once and observed for 7 days (reference value: 9.21 +/- 0.32 /mm3); details: in vivo, 168 h, time 7 day
[30] = Acute toxicity in Swiss albino mouse assessed as albumin at 300 mg/kg, po administered once and observed for 7 days (reference value: 1.62 +/- 0.09 g/dl); details: in vivo, 168 h, time 7 day
[31] = Acute toxicity in Swiss albino mouse assessed as bilirubin level at 5 mg/kg, po administered once and observed for 7 days (reference value: 0.44 +/- 0.06 mg/dl); details: in vivo, 168 h, time 7 day
[32] = Acute toxicity in Swiss albino mouse assessed as relative liver weight at 5 to 300 mg/kg, po administered once and observed for 7 days; details: in vivo, 168 h, dose 5-300 mg/kg, time 7 day; method in brief: as §1
[33] = Acute toxicity in Swiss albino mouse assessed as RBC level at 50 mg/kg, po administered once and observed for 7 days (reference value: 9.21 +/- 0.32 /mm3); details: in vivo, 168 h, time 7 day
[34] = Acute toxicity in Swiss albino mouse assessed as WBC level at 50 mg/kg, po administered once and observed for 7 days (reference value: 8.55 +/- 2.71 /mm3); details: in vivo, 168 h, time 7 day
[35] = Acute toxicity in Swiss albino mouse assessed as triglyceride level at 5 mg/kg, po administered once and observed for 7 days (reference value: 81.12 +/- 7.75 mg/dl); details: in vivo, 168 h, time 7 day

Row | SMILES | Activity [1] | Activity [2] [g/dL] | Activity [3] | Activity [4] [mg/dL] | Activity [5] [g/dL] | Activity [6] | Activity [7] [U/L] | Activity [8] [g] | Activity [9] [U/L] | Activity [10] [mg/dL] | Activity [11] [g/dL] | Activity [12] | Activity [13] [mg/dL] | Activity [14] [mg/dL] | Activity [15] | Activity [16] [mg/dL] | Activity [17] [U/L] | Activity [18] [thousands/mm3] | Activity [19] [mg/dL] | Activity [20] [U/L] | also measured
1 | COc1ccc2c(c1)c(Cc1ccc(OC(C)CN(C)C)cc1)c(-c1cc(OC)c(OC)c(OC)c1)n2Cc1ccc(OC(C)CN(C)C)cc1 (stereo not given) | Non-Toxic | 15.21 | Non-Toxic | 117.25 | 1.29 | Non-Toxic | 33.25 | 21.6 | 18.69 | 108.72 | 15.83 | Non-Toxic | 86.58 | 0.36 | Non-Toxic | 0.12 | 87.76 | 6.23 | 83.99 | 19.12 | Activity [21]: Non-Toxic; Activity [22]: 15.54 g/dL; Activity [23]: Non-Toxic; Activity [24]: Non-Toxic; Activity [25]: 108.65 mg/dL; Activity [26]: 23.48 g; Activity [27]: Non-Toxic; Activity [28]: 0.39 mg/dL; Activity [29]: 9.12 million/mm3; Activity [30]: 1.53 g/dL; Activity [31]: 0.34 mg/dL; Activity [32]: Non-Toxic; Activity [33]: 8.67 million/mm3; Activity [34]: 7.5 thousands/mm3; Activity [35]: 105.82 mg/dL
2 | COc1ccc2c(c1)c(Cc1ccc(OCCN(C)C)cc1)c(-c1cc(OC)c(OC)c(OC)c1)n2Cc1ccc(OCCN(C)C)cc1 | Non-Toxic | 17.01 | Non-Toxic | 112.13 | 1.43 | Non-Toxic | 27.73 | 21.71 | 15.07 | 132.33 | 16.59 | Non-Toxic | 91.2 | 0.36 | Non-Toxic | 0.14 | 97.53 | 6.73 | 91.7 | 16 | Activity [21]: Non-Toxic; Activity [22]: 15.96 g/dL; Activity [23]: Non-Toxic; Activity [24]: Non-Toxic; Activity [25]: 121.96 mg/dL; Activity [26]: 21.31 g; Activity [27]: Non-Toxic; Activity [28]: 0.35 mg/dL; Activity [29]: 9.67 million/mm3; Activity [30]: 1.94 g/dL; Activity [31]: 0.3 mg/dL; Activity [32]: Non-Toxic; Activity [33]: 8.72 million/mm3; Activity [34]: 4.86 thousands/mm3; Activity [35]: 63.83 mg/dL

Reference: ChEMBL document CHEMBL4811308, “Design, synthesis and broad spectrum antibreast cancer activity of diarylindoles via induction of apoptosis in aggressive breast cancer cells” (Bioorg Med Chem, 2021)
